# Compound activity: PubChem BioAssay, several laboratories
# Shown is part of a subset that was picked to be rich in hits.
# Diaphorase inh – diaphorase inhibition or chemical oxidation counter-screen; diaphorase resazurin-to-resorufin fluorescence, NADH, 16 min; bacterial (C. kluyveri) enzyme, not human; inhibition, % at 20 µM; 0.69% of 190,000 active;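 active = primary screen inhibition at 20 µM above a set limit, cut at about 50% in these data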;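 note: plate controls were DMSO with full reaction for no effect and wells lacking NADH for full effect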
#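 Test system: bacterial diaphorase enzyme (C. kluyveri); Quantity: 0.14 U/mL diaphorase, enzyme working solution; Times: reaction incubation of 16 min at room temperature; Measured by: fluorescence of resorufin formed from resazurin, Ex 544/Em 590 nm; Benchmarks: positive control minus NADH, DMSO neutral control.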
# Diaph act CS – counter-screen for diaphorase-based assays: diaphorase activators and chemical reducers; Diaphorase/resazurin coupled assay, resorufin fluorescence, 16 min; stronger effect = higher value; 1 = vehicle wells, 0 = NADH-free wells; activation factor at 20 µM; 0.005% of 190,000 active;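 active = diaphorase activity raised at least twofold by the compound at 20 µM; inactive = activation factor below 2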
#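 test system = bacterial diaphorase enzyme (C. kluyveri) | quantity = enzyme 0.07 U/mL final | reagent = NADH substrate 0.114 mM plus resazurin dye 0.1 mM, final | incubation = 16 min enzyme reaction, ambient temperature | buffer or medium = HEPES pH 7.4 buffer with MgCl2 and Tween 20 | signal = fluorescence of resorufin, 544 nm excitation, 590 nm emission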
# DTT redox prof – compounds producing H2O2 with reducing agent – biochemical, NIH compound library profiling, artefact control for MLSCN library redox annotation, primary screen. 0.03% of 200,000 active. activation, % at 10 µM. DTT-dependent redox cycling H2O2, phenol red/HRP absorbance; 100% = 100 µM peroxide control, 0% = buffer. AID 878;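 active = activation of at least 50% relative to the plate's high and low controls in the primary single-dose screen; inactive = activation below 50%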;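 note: compound incubated with DTT at 0.8 mM final as the reducing agent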
# L major viab – Leishmania major promastigote growth inhibition; Leishmania major promastigotes, resazurin fluorescence viability; inhibition, % at 10 µM; 9% of 200,000 active; AID 1063;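 note: promastigotes grown with compound for 44 hours at 28 °C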
# G6PDH counter – counter-screen for G6PDH assay hits: L. mesenteroides G6PDH inhibition; Purified L. mesenteroides G6PDH, diaphorase/resazurin coupled fluorescence, 45 min; inhibition, % at 5 µM; 0.12% of 200,000 active; AID 1020
# PfG6PD inh – PfG6PD (Plasmodium falciparum) enzyme inhibition | PfGluPho enzyme, NADPH resazurin-diaphorase fluorescence | inhibition, % at 20 µM | 0.78% of 350,000 active | AID 504690;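 active = inhibition reaching at least a set limit at 20 µM in the primary screen, cut at about 59% in these data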;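 note: 0% = DMSO wells with substrate and 100% = DMSO wells lacking glucose-6-phosphate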
# An asterisk follows results filed as active; . = no result shown. Cut-off read from the data, not from the text of the source, unless noted: active = inhibition above about 50%; inactive = the rest.
SMILES,Diaphorase inh,Diaph act CS,DTT redox prof,L major viab,G6PDH counter,PfG6PD inh
O=C(Cc1cc(=O)[nH][nH]1)N/N=C/C=C/c1ccccc1,5,0.9,-5,72*,3,-17
CNC(=O)c1c(NC(=O)c2ccc(S(=O)(=O)N(C)c3ccccc3)cc2)sc2c1CCN(C(C)C)C2,.,.,.,.,.,23
COc1ccccc1CNC(=O)CCN=C1NS(=O)(=O)c2ccccc21,.,.,.,.,.,-2
Cc1cc(Cl)ccc1NC(=O)CSc1nnc(Cc2cccs2)n1Cc1ccco1,15,0.9,2,86*,-24,26
N=c1occ(C(=O)c2cc(F)ccc2O)cc1C(=O)NC1CCCCC1,3,1,0,70*,3,24
COCCn1c(COC)nc2ccccc21,7,0.9,0,7,10,-18
O=C(COc1ncnc2scc(-c3ccc(Cl)cc3)c12)NCc1ccco1,14,0.9,0,20,5,0
COCCn1c(-c2ccccc2)nc2oc3cc(OC)ccc3c(=O)c2c1=O,8,0.9,0,22,4,5
CS(=O)(=O)N1CCN(c2ccccc2NC(=O)CSc2ccc(Cl)cc2)CC1,8,0.9,0,31,-1,12
CCn1c(=O)c([N+](=O)[O-])c(NCC(O)c2ccccc2)c2ccccc21 (centres undefined),23,0.8,1,100*,0,1
CN1CCN(C(=O)c2ccc(CNS(=O)(=O)c3cccc(Cl)c3)cc2)CC1,.,.,.,.,.,9
CN1CCN(c2ccccc2NC(=O)c2ccc(N3CCCCC3)c([N+](=O)[O-])c2)CC1,-13,1.1,0,17,17,23
O=C(/C=C/c1ccc(Cl)cc1Cl)c1nc2ccccc2[nH]1,5,1,-3,99*,3,-18
COc1cc(C)c(Cl)cc1S(=O)(=O)N1CCSC1,.,.,.,.,.,-2
COc1ccc(-c2[nH]c(-c3ccccc3)nc2SCC(=O)NC2CCCC2)cc1,11,0.9,1,20,15,14
CC1CC(N(C(=O)c2ccco2)c2ccccc2)c2ccccc2N1C(=O)c1ccco1 (centres undefined),17,0.8,1,62*,2,-10
CC(=O)Nc1cc(C(=O)NCc2ccco2)ccc1Sc1ccc(Cl)cc1,12,0.9,0,92*,1,-13
CCCN(CCC)CCCNC(=S)Nc1ccc2nc(N3CCN(CC)CC3)cc(C)c2c1,-34,1.3,-2,94*,-5,4
Cc1ccccc1C(=O)Nc1ccc(-c2nc3ccc(C(=O)c4ccccc4)cc3[nH]2)cc1,20,0.8,2,98*,-2,7
COc1ccc(C2c3c(ncn(Cc4ccco4)c3=N)Oc3ccc4ccccc4c32)cc1 (centres undefined),-3,1,0,99*,-9,1
Cc1cc(NC(=O)C23CC4CC(C2)CC(n2cnc([N+](=O)[O-])n2)(C4)C3)no1,-5,1,-2,51*,15,-5
Cc1nc2ccc(Cl)cc2[nH]1,.,.,.,.,.,-1
Cc1ccc(-n2ncc3c(SCC(N)=O)ncnc32)cc1C,.,.,.,.,.,-8
O=C(COc1ccccc1C(=O)N/N=C\c1ccc(O)c(O)c1)N/N=C/c1ccc(O)c(O)c1,70*,0.3,-5,9,1,38
Cc1cc(C(=O)N/N=C/c2c[nH]c3ccccc23)cs1,-4,1,0,14,3,20
SMILES,Diaphorase inh,Diaph act CS,DTT redox prof,L major viab,G6PDH counter,PfG6PD inh
Oc1ccc(/C=N/n2cc(-c3ccccc3)[nH]c2=S)cc1,53*,0.5,0,6,-12,37
O=C(c1ccc(S(=O)(=O)c2ccccc2Cl)c([N+](=O)[O-])c1)N1CCN(Cc2ccccc2)CC1,0,1,0,76*,-14,17
CCNC(=O)N1CCNC(=O)C1CC(=O)OC (centres undefined),-1,1,4,-6,6,-1
O=C(Nc1ccccc1Cl)c1ccccc1Oc1ccc(C(F)(F)F)cc1[N+](=O)[O-],28,0.7,7,79*,5,3
Cc1ccc(-n2cc(CN3CCC(CO)(Cc4ccccc4)CC3)cn2)cc1,2,1,0,80*,8,.
Cc1ccc(C)c(OCCCN2CCNCC2)c1,.,.,.,.,.,-8
CN1CCN(c2cc(N3CCc4ccccc4C3)c(F)cc2[N+](=O)[O-])CC1,12,0.9,0,76*,-24,3
Clc1ncnc2scc(-c3ccc(Br)cc3)c12,4,1,0,94*,3,7
Cc1ccccc1NC(=S)N(CCc1c(C)[nH]c2ccc(F)cc12)Cc1ccncc1,5,1,-1,98*,4,9
Cc1ccc(C(C)C)c(OCC(O)CN2CCN(CCO)CC2)c1 (centres undefined),2,1,1,1,5,-15
O=C(Nc1ccc([N+](=O)[O-])cc1)Nc1ccc(OC(F)F)c(Cl)c1,9,0.9,0,99*,7,17
COc1ccc(/C=C/C(=O)NCC(=O)N/N=C(/CCC(=O)O)c2ccccc2)cc1,.,.,.,.,.,-12
N/C(=N\N=C\c1cccs1)SC1CC(=O)N(c2ccc(Br)cc2)C1=O (centres undefined),4,1,-1,100*,-2,-26
COc1ccc2cc3cc(C(=O)NCCCN4CCc5ccccc5C4)sc3nc2c1,-9,1.1,0,96*,-20,-10
CCCc1nc2oc3cc(OC)ccc3c(=O)c2c(=O)n1Cc1ccco1,1,1,0,14,0,15
CCOc1cc2nc(-c3ccc(OC)c(OC)c3)nc(NCCCN3CCOCC3)c2cc1OC,-24,1.2,0,54*,8,12
O=C(Nc1ccccc1)c1ccccc1OCc1cccc([N+](=O)[O-])c1,16,0.8,0,55*,-14,16
Cc1ccc(C)c(OCCOCCN2CCOCC2)c1,7,0.9,1,92*,2,-5
CCOCc1c(C(=O)Nc2ccc(OC)nc2)oc2ccccc12,.,.,.,.,.,41
C[C@H](CO)N1C[C@H](C)[C@H](CN(C)S(=O)(=O)c2cccs2)OCc2cnnn2CCCC1=O,.,.,.,.,.,4
Cc1cc(Br)ccc1NC(=O)CNC(=O)Cc1ccc(S(=O)(=O)N2CCOCC2)s1,.,.,.,.,.,-8
CN(C(=O)COC(=O)C1=COCCO1)c1c(N)n(Cc2ccccc2)c(=O)[nH]c1=O,.,.,.,.,.,5
